From ChEMBL document CHEMBL3758168, “Hybrid triazoles: Design and synthesis as potential dual inhibitor of growth and efflux inhibition in tuberculosis” (Eur J Med Chem, 2016)
In brackets after ≈: the same amount, converted by molar mass.

What was measured:
[1] = tested on: Mycolicibacterium smegmatis; test: Anti-tubercular activity against Mycobacterium smegmatis MC2 155 ATCC 700084 after 3 days by microdilution method; type: functional; settings: MC2 155 ATCC 700084, 72 h
How it was run: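 M. smegmatis mc2155 grown in MB7H9 + 10% OADC at 37 °C with shaking to OD600 0.8. Inoculum set to 0.5 McFarland, diluted 1:100, and mixed 1:1 with two-fold serial dilutions in MB7H9. Plates incubated 3 days at 37 °C with growth and sterility controls. MIC taken as the lowest concentration with no visible growth.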

[2] = tested on: Mycobacterium tuberculosis; test: Antibacterial activity against Mycobacterium tuberculosis H37Rv ATCC 27294T assessed as ofloxacin MIC at 4 ug/ml after 7 days by microdilution checkerboard assay; type: functional; settings: 168 h
How it was run: (§1)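 Two-dimensional checkerboard in H37Rv at 10^5 CFU/ml in MB7H9/OADC. Partner drug (amikacin, EtBr, isoniazid, ofloxacin or rifampin) two-fold serially diluted across columns 3-11. Test compound two-fold serially diluted down rows 2-6. Plates incubated 7 days at 37 °C, then MTT added overnight. […] Run in triplicate.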

[3] = tested on: Mycobacterium tuberculosis; test: Antibacterial activity against Mycobacterium tuberculosis H37Rv ATCC 27294T assessed as ethidium bromide MIC at 256 ug/ml after 7 days by microdilution checkerboard assay; type: functional; settings: 168 h; how it was run: as §1
[4] = tested on: Mycobacterium tuberculosis; test: Antibacterial activity against Mycobacterium tuberculosis H37Rv ATCC 27294T assessed as ofloxacin MIC at 32 ug/ml after 7 days by microdilution checkerboard assay; type: functional; settings: 168 h; how it was run: as §1
[5] = tested on: Mycobacterium tuberculosis; test: Antibacterial activity against Mycobacterium tuberculosis H37Rv ATCC 27294T assessed as ofloxacin MIC at 8 ug/ml after 7 days by microdilution checkerboard assay; type: functional; settings: 168 h; how it was run: as §1
[6] = tested on: Mycobacterium tuberculosis; test: Antibacterial activity against Mycobacterium tuberculosis H37Rv ATCC 27294T assessed as ofloxacin MIC at 16 ug/ml after 7 days by microdilution checkerboard assay; type: functional; settings: 168 h; how it was run: as §1
[7] = tested on: Mycobacterium tuberculosis; test: Antibacterial activity against Mycobacterium tuberculosis H37Rv ATCC 27294T assessed as rifampin MIC at 256 ug/ml after 7 days by microdilution checkerboard assay; type: functional; settings: 168 h
How it was run: (§2)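 M. tuberculosis H37Rv grown in MB7H9 + 10% OADC at 37 °C to OD600 0.8; plates inoculated at 10^5 CFU/ml. Rifampicin two-fold serially diluted across columns, test compound two-fold diluted down rows (two-dimensional checkerboard). Sealed, 37 °C for seven days, then MTT added and incubated overnight. MIC read as no colour change. Triplicate.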

[8] = tested on: Mycobacterium tuberculosis; test: Antibacterial activity against Mycobacterium tuberculosis H37Rv ATCC 27294T assessed as ethidium bromide MIC at 128 ug/ml after 7 days by microdilution checkerboard assay; type: functional; settings: 168 h; how it was run: as §1
[9] = tested on: Mycobacterium tuberculosis; test: Anti-tubercular activity against Mycobacterium tuberculosis H37Rv ATCC 27294T after 7 days by mircodilution method; type: functional; settings: 168 h
How it was run: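 H37Rv grown static in MB7H9 + 10% OADC at 37 °C to OD600 0.8, then diluted to about 10^5 cells/ml. Mixed 1:1 with two-fold serial dilutions in MB7H9/OADC and incubated 7 days at 37 °C. MTT added to final 2.5% and plates incubated overnight. MIC is the lowest concentration with no colour change. Run in triplicate.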

[10] = tested on: Mycobacterium tuberculosis; test: Antibacterial activity against Mycobacterium tuberculosis H37Rv ATCC 27294T assessed as amikacin MIC at 4 ug/ml after 7 days by microdilution checkerboard assay; type: functional; settings: 168 h; how it was run: as §1
[11] = tested on: Mycobacterium tuberculosis; test: Antibacterial activity against Mycobacterium tuberculosis H37Rv ATCC 27294T assessed as isoniazid MIC at 256 ug/ml after 7 days by microdilution checkerboard assay; type: functional; settings: 168 h; how it was run: as §1
[12] = tested on: Mycobacterium tuberculosis; test: Antibacterial activity against Mycobacterium tuberculosis H37Rv ATCC 27294T assessed as isoniazid MIC at 1 ug/ml after 7 days by microdilution checkerboard assay; type: functional; settings: 168 h; how it was run: as §1
[13] = tested on: Mycobacterium tuberculosis; test: Antibacterial activity against Mycobacterium tuberculosis H37Rv ATCC 27294T assessed as ethidium bromide MIC at 4 ug/ml after 7 days by microdilution checkerboard assay; type: functional; settings: 168 h; how it was run: as §1
[14] = tested on: Mycobacterium tuberculosis; test: Antibacterial activity against Mycobacterium tuberculosis H37Rv ATCC 27294T assessed as rifampin MIC at 16 ug/ml after 7 days by microdilution checkerboard assay; type: functional; settings: 168 h; how it was run: as §2
[15] = tested on: Mycobacterium tuberculosis; test: Antibacterial activity against Mycobacterium tuberculosis H37Rv ATCC 27294T assessed as ofloxacin MIC at 2 ug/ml after 7 days by microdilution checkerboard assay; type: functional; settings: 168 h; how it was run: as §1
[16] = tested on: Mycobacterium tuberculosis; test: Antibacterial activity against Mycobacterium tuberculosis H37Rv ATCC 27294T assessed as rifampin MIC at 4 ug/ml after 7 days by microdilution checkerboard assay; type: functional; settings: 168 h; how it was run: as §2
[17] = tested on: Mycobacterium tuberculosis; test: Antibacterial activity against Mycobacterium tuberculosis H37Rv ATCC 27294T assessed as ofloxacin MIC at 64 ug/ml after 7 days by microdilution checkerboard assay; type: functional; settings: 168 h; how it was run: as §1
[18] = tested on: Mycobacterium tuberculosis; test: Antibacterial activity against Mycobacterium tuberculosis H37Rv ATCC 27294T assessed as isoniazid MIC at 16 ug/ml after 7 days by microdilution checkerboard assay; type: functional; settings: 168 h; how it was run: as §1
[19] = tested on: Mycobacterium tuberculosis; test: Antibacterial activity against Mycobacterium tuberculosis H37Rv ATCC 27294T assessed as isoniazid MIC at 2 ug/ml after 7 days by microdilution checkerboard assay; type: functional; settings: 168 h; how it was run: as §1
[20] = tested on: Mycobacterium tuberculosis; test: Antibacterial activity against Mycobacterium tuberculosis H37Rv ATCC 27294T assessed as amikacin MIC at 32 ug/ml after 7 days by microdilution checkerboard assay; type: functional; settings: 168 h; how it was run: as §1
[21] = tested on: Mycobacterium tuberculosis; test: Antibacterial activity against Mycobacterium tuberculosis H37Rv ATCC 27294T assessed as ethidium bromide MIC at 1 ug/ml after 7 days by microdilution checkerboard assay; type: functional; settings: 168 h; how it was run: as §1
[22] = tested on: Mycobacterium tuberculosis; test: Antibacterial activity against Mycobacterium tuberculosis H37Rv ATCC 27294T assessed as rifampin MIC at 32 ug/ml after 7 days by microdilution checkerboard assay; type: functional; settings: 168 h; how it was run: as §2
[23] = tested on: Mycobacterium tuberculosis; test: Antibacterial activity against Mycobacterium tuberculosis H37Rv ATCC 27294T assessed as amikacin MIC at 2 ug/ml after 7 days by microdilution checkerboard assay; type: functional; settings: 168 h; how it was run: as §1
[24] = tested on: Mycobacterium tuberculosis; test: Antibacterial activity against Mycobacterium tuberculosis H37Rv ATCC 27294T assessed as isoniazid MIC at 8 ug/ml after 7 days by microdilution checkerboard assay; type: functional; settings: 168 h; how it was run: as §1
[25] = tested on: Mycobacterium tuberculosis; test: Antibacterial activity against Mycobacterium tuberculosis H37Rv ATCC 27294T assessed as amikacin MIC at 1 ug/ml after 7 days by microdilution checkerboard assay; type: functional; settings: 168 h; how it was run: as §1
[26] = tested on: Mycobacterium tuberculosis; test: Antibacterial activity against Mycobacterium tuberculosis H37Rv ATCC 27294T assessed as amikacin MIC at 8 ug/ml after 7 days by microdilution checkerboard assay; type: functional; settings: 168 h; how it was run: as §1
[27] = tested on: Mycobacterium tuberculosis; test: Antibacterial activity against Mycobacterium tuberculosis H37Rv ATCC 27294T assessed as ethidium bromide MIC at 8 ug/ml after 7 days by microdilution checkerboard assay; type: functional; settings: 168 h; how it was run: as §1
[28] = tested on: Mycobacterium tuberculosis; test: Antibacterial activity against Mycobacterium tuberculosis H37Rv ATCC 27294T assessed as ofloxacin MIC at 1 ug/ml after 7 days by microdilution checkerboard assay; type: functional; settings: 168 h; how it was run: as §1
[29] = tested on: Mycobacterium tuberculosis; test: Antibacterial activity against Mycobacterium tuberculosis H37Rv ATCC 27294T assessed as isoniazid MIC at 32 ug/ml after 7 days by microdilution checkerboard assay; type: functional; settings: 168 h; how it was run: as §1
[30] = tested on: Mycobacterium tuberculosis; test: Antibacterial activity against Mycobacterium tuberculosis H37Rv ATCC 27294T assessed as rifampin MIC at 64 ug/ml after 7 days by microdilution checkerboard assay; type: functional; settings: 168 h; how it was run: as §2
[31] = tested on: Mycobacterium tuberculosis; test: Antibacterial activity against Mycobacterium tuberculosis H37Rv ATCC 27294T assessed as isoniazid MIC at 4 ug/ml after 7 days by microdilution checkerboard; type: functional; settings: 168 h; how it was run: as §1
[32] = tested on: Mycobacterium tuberculosis; test: Antibacterial activity against Mycobacterium tuberculosis H37Rv ATCC 27294T assessed as isoniazid MIC at 64 ug/ml after 7 days by microdilution checkerboard assay; type: functional; settings: 168 h; how it was run: as §1
[33] = tested on: Mycobacterium tuberculosis; test: Antibacterial activity against Mycobacterium tuberculosis H37Rv ATCC 27294T assessed as ethidium bromide MIC at 32 ug/ml after 7 days by microdilution checkerboard assay; type: functional; settings: 168 h; how it was run: as §1
[34] = tested on: Mycobacterium tuberculosis; test: Antibacterial activity against Mycobacterium tuberculosis H37Rv ATCC 27294T assessed as ethidium bromide MIC at 2 ug/ml after 7 days by microdilution checkerboard assay; type: functional; settings: 168 h; how it was run: as §1
[35] = tested on: Mycobacterium tuberculosis; test: Antibacterial activity against Mycobacterium tuberculosis H37Rv ATCC 27294T assessed as amikacin MIC at 16 ug/ml after 7 days by microdilution checkerboard assay; type: functional; settings: 168 h; how it was run: as §1
[36] = Cytotoxicity against human MDM assessed as cell viability after 3 days by Alamar blue dye-based fluorocytometric analysis relative to control; settings: 72 h
[37] = tested on: Mycobacterium tuberculosis; test: Antibacterial activity against Mycobacterium tuberculosis H37Rv ATCC 27294T assessed as ethidium bromide MIC at 64 ug/ml after 7 days by microdilution checkerboard assay; type: functional; settings: 168 h; how it was run: as §1
[38] = tested on: Mycobacterium tuberculosis; test: Antibacterial activity against Mycobacterium tuberculosis H37Rv ATCC 27294T assessed as rifampin MIC at 8 ug/ml after 7 days by microdilution checkerboard assay; type: functional; settings: 168 h; how it was run: as §2
[39] = tested on: Mycobacterium tuberculosis; test: Antibacterial activity against Mycobacterium tuberculosis H37Rv ATCC 27294T assessed as rifampin MIC at 2 ug/ml after 7 days by microdilution checkerboard assay; type: functional; settings: 168 h; how it was run: as §2
[40] = tested on: Mycobacterium tuberculosis; test: Antibacterial activity against Mycobacterium tuberculosis H37Rv ATCC 27294T assessed as rifampin MIC at 1 ug/ml after 7 days by microdilution checkerboard assay; type: functional; settings: 168 h; how it was run: as §2
[41] = tested on: Mycobacterium tuberculosis; test: Antibacterial activity against Mycobacterium tuberculosis H37Rv ATCC 27294T assessed as amikacin MIC at 64 ug/ml after 7 days by microdilution checkerboard assay; type: functional; settings: 168 h; how it was run: as §1
[42] = tested on: Mycobacterium tuberculosis; test: Antibacterial activity against Mycobacterium tuberculosis H37Rv ATCC 27294T assessed as ethidium bromide MIC at 16 ug/ml after 7 days by microdilution checkerboard assay; type: functional; settings: 168 h; how it was run: as §1

COc1ccc(CCN(C)CCCC(C#N)(c2ccc(OC)c(OC)c2)C(C)C)cc1OC (centres undefined)
MIC [1]: 776 mg/L (≈ 1710 µM)
MIC [2]: 2 mg/L
MIC [3]: 0.781 mg/L
MIC [4]: 2 mg/L
MIC [5]: 2 mg/L
MIC [6]: 2 mg/L
MIC [7]: 0.125 mg/L
MIC [8]: 3.12 mg/L
MIC [9]: 128 mg/L (≈ 282 µM)
MIC [10]: 2 mg/L
MIC [11]: 0.0125 mg/L

CCCSc1nnc(COc2ccccc2C2=NOC(c3ccc(Cl)cc3Cl)C2)n1NC(=O)c1ccccc1 (centres undefined)
MIC [12]: 0.1 mg/L
MIC [13]: 12.5 mg/L
MIC [1]: 2 mg/L (≈ 3.43 µM)
MIC [14]: 0.25 mg/L
MIC [2]: 2 mg/L
MIC [15]: 2 mg/L
MIC [16]: 0.25 mg/L
MIC [4]: 1 mg/L
MIC [5]: 2 mg/L
MIC [17]: 1 mg/L
MIC [18]: 0.1 mg/L
MIC [19]: 0.1 mg/L
MIC [20]: 1 mg/L
MIC [21]: 12.5 mg/L
MIC [22]: 0.125 mg/L
MIC [6]: 2 mg/L
MIC [23]: 2 mg/L
MIC [24]: 0.1 mg/L
MIC [25]: 2 mg/L
MIC [26]: 2 mg/L
MIC [27]: 12.5 mg/L
MIC [28]: 2 mg/L
MIC [29]: 0.1 mg/L
MIC [30]: 0.0312 mg/L
MIC [31]: 0.1 mg/L
MIC [32]: 0.05 mg/L
MIC [33]: 12.5 mg/L
MIC [9]: 32 mg/L (≈ 54.9 µM)
MIC [10]: 2 mg/L
MIC [34]: 12.5 mg/L
MIC [35]: 2 mg/L
IC50 [36]: 14.8 mg/L (≈ 25.4 µM)
MIC [37]: 6.25 mg/L
MIC [38]: 0.25 mg/L
MIC [39]: 0.25 mg/L
MIC [40]: 0.5 mg/L
MIC [41]: 1 mg/L
MIC [42]: 12.5 mg/L
